Measured values reported in the EternaBench riboswitch data.

Tests used:
[1] = tested on: MS2 coat protein; assay: apparent Kd, MS2 coat protein; higher = weaker binding; RNA-MaP array
Summary of the method: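 Apparent Kd was taken as the median of binding curves fitted cluster by cluster. The designed RNAs were made by transcription of sequenced DNA templates on an Illumina sequencing chip and exposed to fluorescently labeled MS2 coat protein (1.5 nM to 3 μM) at room temperature, with or without input ligand, for 0.8–1.5 h at the lowest and 10–20 min at the highest concentrations. Any design measured on fewer than 10 clusters was left out.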

[2] = tested on: MS2 coat protein; assay: apparent Kd, MS2 coat protein; higher = weaker binding; RNA-MaP array; FMN 200 µM where present
Summary of the method: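 The apparent Kd is reported as the median of filtered per-cluster binding-curve fits. To get these curves, designs transcribed by stalled E. coli RNA polymerase on Illumina sequencing-chip clusters were titrated with SNAP-549-labelled MS2 coat protein from 0.7 or 1.5 nM, doubling to 3 µM. Titrations were run without and then with constant ligand in 100 mM Tris-HCl pH 7.5, 80 mM KCl, 4 mM MgCl2, BSA, DTT, yeast tRNA and Tween-20, and green signal was normalised to red-channel RNA signal and control-cluster median Fmax.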

[3] = designed as: OFF switch for flavin mononucleotide, no ligand
[4] = ligand present: flavin mononucleotide, designed as: OFF switch for flavin mononucleotide
[5] = designed as: ON switch for flavin mononucleotide, no ligand
[6] = ligand present: flavin mononucleotide, designed as: ON switch for flavin mononucleotide

Sequence	apparent Kd [2, 3] [nM]	apparent Kd [2, 4] [nM]	further results
AAACUAUGAGGAUAUACAUGAGGAUCACCCAUGUCGGUACUGGUAUGGCCCUGAUCCCGUAGAAGGCAUCGGUC	–	–	apparent Kd [1, 3]: 369 nM; apparent Kd [1, 4]: 436 nM
AAAGCCUUUCUAGGAUAUCAAUACAGUCGUGGUUGAGAAGGAGAAACUGCGUUCUAGACAUGAGGAUCACCCAUGUCCUCAAUG	–	–	apparent Kd [1, 5]: 98.6 nM; apparent Kd [1, 6]: 71.9 nM
AAAGCUACCAAAGGAUAUUGUUUCCAUCACACAUGAGGAUCACCCAUGUAGCCAUAAACGGAUCGCAAGAAGGUUGGGAAAGUG	–	–	apparent Kd [1, 5]: 18.3 nM; apparent Kd [1, 6]: 9.07 nM
AAAGGAUUCAAGAAGGUACCCUAACAUGAGGAUCACCCAUGUCUCGGUGGCAUCAAGGUACCUGGUAAGGAUAUUGCAACCACU	–	–	apparent Kd [1, 5]: 39.4 nM; apparent Kd [1, 6]: 33.2 nM
AACAAACACAUGAGGAUCACCCAUGUCCUUGAUAUAAUUACUCAGGAUAUCAUGUCCUCUCACCGUGAGAAGGGAGUCAAAACC	–	–	apparent Kd [1, 5]: 76.8 nM; apparent Kd [1, 6]: 59.5 nM
AACAUGAGGAUCACCCAUGUCGGGUAUAGGAAUGUGUGUCUGCAGGAUAUGCCUUGCAUUGCAUAGCAGAAGGGCACGGCUCAG	–	–	apparent Kd [1, 3]: 125 nM; apparent Kd [1, 4]: 64.2 nM
AACAUGAGGAUCACCCAUGUUUCAGAUCCUCUCUGGUUCAAGUAGGAUAUGUGUGAUACGGAAGUACAGAAGGACUCCGGAGCA	–	–	apparent Kd [1, 3]: 38.4 nM; apparent Kd [1, 4]: 29.5 nM
AACAUGUCUCAAGGAUAUAAAACGCUAAAUGGCUUAGAAGGUGAGGCCGCUGUGAGGAUCCCUGACAUGAGGAUCACCCAUGUC	–	–	apparent Kd [1, 5]: 10.8 nM; apparent Kd [1, 6]: 9.76 nM
AACCGACAUGAGGAUCACCCAUGUGAGGAUAUGUUCGAGCUGGCAGGACCACCCUGGGACAGAAGGCACGUGAA	–	–	apparent Kd [1, 3]: 11.2 nM; apparent Kd [1, 4]: 17.7 nM
AAGCUACAUGAGGAUCACCCAUGUCUCACGUCACUAGGAUAUCUGAAGGUGACGAAGUUCAGAGAAGGAGUGCAUC	–	–	apparent Kd [1, 5]: 97.2 nM; apparent Kd [1, 6]: 83.2 nM
AAGGUGCACGCUCAGGAUAUAUUCCAGGUUACAUGAGGAUCACCCAUGUAGGGUUGAAGAAGGACAUAGAAGGGAGCCUACUUGGC	–	–	apparent Kd [1, 5]: 32.6 nM; apparent Kd [1, 6]: 21.6 nM
AAGUGCAGCCGAGGAUAUAUCCACACGCCAGUACCCUCUCACAUGAGGAUCACCCAUGUUACCGGAUAGAAGGCGGUUUAUUAU	–	–	apparent Kd [1, 3]: 31.7 nM; apparent Kd [1, 4]: 58.5 nM
AAUAGCUAAGGAUAUACGUACUCAGAGUGAUAAAUCAAAUAACAUGAGGAUCACCCAUGUAGAAGGAAGAAAUA	–	–	apparent Kd [1, 3]: 30.9 nM; apparent Kd [1, 4]: 26.1 nM
AAUCGCAAUUGAGGAUAUUGAACUGAAUUGGCCACAUGAGGAUCACCCAUGUGACCUGUCUCCGUCAAGAAGGCAAUGUGGUGG	–	–	apparent Kd [1, 5]: 5.61 nM; apparent Kd [1, 6]: 4.81 nM
UUGUCGCAUGUAGGAUAUGUAUGUUAUUAUCAUACAGAAGGACAUGAGGAUCACCCAUGUGUAUUAUUAUUAUAUGUUACAUAU	20.4	19.8	–
UUGUCUCAUGAGAAGGACAUGAGGAUCACCCAUGUAGGAUAUCAUGGGUCAGUGGAAUUGAAUCUUCGGAUUCAAUAACUCUAC	–	–	apparent Kd [2, 5]: 15 nM; apparent Kd [2, 6]: 7 nM
UUGUUACAUGAGGAUCACCCAUGUGAGGAUAUGGUUCGGUACUGUCCUGUCGCGUACUCCAGAAGGCACAUGUU	63.6	182	–
UUGUUAGGGAGAGGAUAUUGACAUGAGGAUCACCCAUGUACUUGGGAGUGUUUACUGAAUUCUUACGAGAAGGCUUACAAAUUU	165	105	–
UUGUUAUAUGUAGGAUAUGCGUGUUAUUAUUAUGCAGAAGGACAUGAGGAUCACCCAUGUGUAUUAUUAUUAUAUAUUAUAUAU	20.3	18.1	–
UUGUUAUGUGUAGGAUAUGCAUAUUAUUAUUAUGCAGAAGGACAUGAGGAUCACCCAUGUAUAUUAUUAUUAUAUAUUAUAUAU	28.7	37	–
UUGUUUCGUCAUUAACAUGAGGAUCACCCAUGUAUCGACUCAAAGGAUAUAUAUGCUUGUUUGCAAUAGAAGGUUGAUUGUUGU	–	–	apparent Kd [2, 5]: 27.9 nM; apparent Kd [2, 6]: 26.5 nM
UUUAAGCGAGGAUAUACAUGAGGAUCACCCAUGUCAAGUAUUCUUGACGCCGUGCUCUGUAGAAGGCGCAAUUA	65.2	522	–
UUUACAUGAGGAUCACCCAUGUUAAAAUAAUUAAUUAUAAGUGAGGAUAUAUAAAUUAUAAAAUUGUAGAAGGCACUGGGUAUU	–	–	apparent Kd [2, 5]: 22 nM; apparent Kd [2, 6]: 23.4 nM
UUUACCAGAGGAUAUGCGAAUAAAUAAAACUUUUUUUUUUAACAUGAGGAUCACCCAUGUAGAAGGCUGCUUUU	25.4	23.6	–
UUUAGUAUCUAGGAUAUCUAGUACAUAGUAUCUAGAGAAGGAGAUACAUGAGGAUCACCCAUGUUCUGUGUUCU	23.4	58.4	–
UUUAGUUGCGGGCAGGAUAUGUGUUAAAAUACAUGAGGAUCACCCAUGUGCGGGUAUAACACCCGACAGAAGGGCCAAUCGCGAC	–	–	apparent Kd [2, 5]: 73.6 nM; apparent Kd [2, 6]: 24.4 nM
UUUAUACAUGAGGAUCACCCAUGUCAAUGUAGUCGAGGAUAUGGGCAGCCGUGAGGCGUACUAGAAGGCGAAGAGG	–	–	apparent Kd [2, 5]: 203 nM; apparent Kd [2, 6]: 64.9 nM

Sequence	apparent Kd [2, 3] [nM]	apparent Kd [2, 4] [nM]	further results
UUUAUAUAGUAAGGAUAUGUAUUAUGUUUAUCAACAGAAGGUACUGACAUGAGGAUCACCCAUGUUUUAGUGUGGGCAUGUAGU	218	301	–
UUUAUAUUCAGAGGAUAUUAAAGUAGUAUAAUAUAAGAAGGCUGUUUGUUUUGUAAAUUUAUUCUACAUGAGGAUCACCCAUGU	–	–	apparent Kd [2, 5]: 19.5 nM; apparent Kd [2, 6]: 15.7 nM
UUUAUGUCAGGAUAUGAUUAGAUCUACUUCGGUAGAUCUAAUCAGAAGGGACAUGAGGAUCACCCAUGUUUUUU	43.8	223	–
UUUAUUUUGCAAGGAUAUGUUUAAUUUUAGUUUCCUUAAACAUGAGGAUCACCCAUGUUAUACUUACAGAAGGUGCAUAAUUUU	90.6	52.5	–
UUUCAGCUCACAUGAGGAUCACCCAUGUCCGUUCGCCCGGACAGAAGGCACCCAUAACAAUGCGGUGAGGAUAUGUCAGCAAGG	–	–	apparent Kd [2, 5]: 141 nM; apparent Kd [2, 6]: 14 nM
UUUCAGUCAGGAUAUCGUUAAUUUAAUUGUUUGUAUUAGUUCGAGAAGGGACAUGAGGAUCACCCAUGUACUCU	19.6	20	–
UUUCUUGGGCAAGGAUAUCCUGUGCGGUUACGGCUCGUGUCUGUCACAUGAGGAUCACCCAUGUGGGAGAAGGUGCCUGCGGUC	6.09	6.78	–
UUUGAGUGAGGAUAUUGCACCUCUGGGUCACCUCAGAGGUUUGAGAAGGCACAUGAGGAUCACCCAUGUUCCGC	19.7	32.2	–
UUUGCAACAUGAGGAUCACCCAUGUAGGAUAUCGCUAUUGUAAUCAUGAAACAUGAUUACAAUAGCGAGAAGGACAUAUGCUUU	20.1	18.3	–
UUUGCAUGACGAGGAUAUCAUUUAUUUCUUGAUUGAGAAGGCGUUCUUUUUACUACCUAACAUGAGGAUCACCCAUGUGACAGU	–	–	apparent Kd [2, 5]: 16.1 nM; apparent Kd [2, 6]: 12.7 nM
UUUGCAUUCCGAGGAUAUUCAUUUAAUGUCUUCACAUGAGGAUCACCCAUGUGGCGCUUGCGCCGGGAGAAGGCGGUUUGCUUU	–	–	apparent Kd [2, 5]: 28.6 nM; apparent Kd [2, 6]: 29.3 nM
UUUGGGAGCACAGGAUAUGGCGCGUCGACCGCGCCAGAAGGGUGAUUCUGUUGGUGGCCACAUGAGGAUCACCCAUGUGCCUCC	–	–	apparent Kd [2, 5]: 42.4 nM; apparent Kd [2, 6]: 55.3 nM
UUUGUCUGUGUGAGGAUAUACUUGUUUGGGUUUUUGUAGAAGGCACAUGAGGAUCACCCAUGUAUUUUGUCGUG	43.6	61.6	–
UUUGUCUGUGUGAGGAUAUACUUGUUUGGGUUUUUGUAGAAGGCACAUGAGGAUCACCCAUGUAUUUUGUUGUG	58.3	75.5	–
UUUGUUUAUGCAGGAUAUUGACUUUUAUUUCUACAAGAAGGGCAUUACAUGAGGAUCACCCAUGUCUACAUGUAUUUAACUAGU	67.8	49.1	–
UUUUAACAUGAGGAUCACCCAUGUGAGGAUAUCGAAAUUUAUAUUUAUAUUAAUAAUUCGAGAAGGCACAUUUU	172	165	–
UUUUACUAGUAAGGAUAUACUAGCGAUUAGCUUGUAGAAGGUACAGUCUUAUGUAUAACAUGUUAACAUGAGGAUCACCCAUGU	–	–	apparent Kd [2, 5]: 62.1 nM; apparent Kd [2, 6]: 34.5 nM
UUUUAGGGAGGAUAUACAUUUUUUUUAUUAUCCUCAUUAAUACAUGAGGAUCACCCAUGUAGAAGGCCCAUUUU	39.2	164	–
UUUUAUUGCAAGGAUAUGCAAAUUAUUAUUAAUGCAGAAGGUGCUACAUGAGGAUCACCCAUGUUUCUGGGUUU	98.2	308	–
UUUUCCAGAGGAUAUGCGAAUAAAUAAAACUUUUUUUUUUAACAUGAGGAUCACCCAUGUAGAAGGCUGAUUUU	47.9	48.5	–
UUUUGGCAUGUAGGAUAUGGGUCCGAUUAGGAUUUAGAAGGACAUGAGGAUCACCCAUGUGCAUUUAAUUGGUCAUUACCUUUU	84.9	115	–
UUUUUAGCAGGAUAUAUCCACGACUACAUGAGGAUCACCCAUGUGGCCGCUUGAAGUUGUAUAGAAGGGCUUUUUU	24.8	23.4	–
UUUUUAUAUGAAGGAUAUACUUAACAUGAGGAUCACCCAUGUGGUGUUGUGAGUGAGUGAGUUUAGUAGAAGGUCAAUUCUUUU	236	205	–
UUUUUAUUUGCAGGAUAUUGUUUUUUAUUACUUCAAGAAGGGCAUUACAUGAGGAUCACCCAUGUCAUCCUAUGGUUAACUAGU	9.64	11.6	–
UUUUUGUGAGGAUAUCAGUAGUAAAAAAAUAAAAUUACUACUGAGAAGGCACAUGAGGAUCACCCAUGUUCCUU	14.3	33.5	–
UUUUUGUGAGGAUAUCAGUAGUAGAACAAUAGUACUACUACUGAGAAGGCACAUGAGGAUCACCCAUGUUUCUC	50.2	294	–
UUUUUUUACUAGGAUAUCAGAGUCGAAAGACUCUGAGAAGGAGUAACAUGAGGAUCACCCAUGUGUCCUUUUUU	20.1	49.3	–
